Columns and labels:
PfSENP1 = conditions: P. falciparum lysates; ref Ponder et al. Submitted; cited from earlier work
ΔNhSENP1 = biological target: T1, ΔNhSENP1 (Homo sapiens, UniProt Q9P0U3); assay: ProSUMO processing; assay type: biochemical; conditions: 100nM ΔNhSENP1, 0–100μM compound, 30 min pre-treatment
T1 sequence (Q9P0U3 450-613 limits assumed): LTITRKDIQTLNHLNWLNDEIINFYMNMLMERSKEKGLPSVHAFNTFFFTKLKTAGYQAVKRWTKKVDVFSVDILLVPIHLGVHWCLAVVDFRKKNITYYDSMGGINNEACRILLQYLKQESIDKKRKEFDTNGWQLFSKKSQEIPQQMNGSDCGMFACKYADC
Summary of the method: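 ΔNhSENP1 (100 nM) was pretreated with inhibitor for 30 min in 50 mM Tris pH 7.4, 5 mM NaCl, 5 mM DTT (37 °C in methods, room temperature in legend). It then cleaved recombinant hSUMO1 carrying its full pro-sequence and a C-terminal His6 tag for 1 h at 37 °C. Loss of the pro-region and tag was scored as a band shift on SDS-PAGE with Gelcode Blue stain, beside a substrate-only lane.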

human SENP8 = biological target: T2, human SENP8 (Homo sapiens, UniProt Q96LD8); assay: Cross-reactivity against purified deNEDDylase; assay type: biochemical; conditions: purified enzyme, Figure S4
T2 sequence (Q96LD8 1-212): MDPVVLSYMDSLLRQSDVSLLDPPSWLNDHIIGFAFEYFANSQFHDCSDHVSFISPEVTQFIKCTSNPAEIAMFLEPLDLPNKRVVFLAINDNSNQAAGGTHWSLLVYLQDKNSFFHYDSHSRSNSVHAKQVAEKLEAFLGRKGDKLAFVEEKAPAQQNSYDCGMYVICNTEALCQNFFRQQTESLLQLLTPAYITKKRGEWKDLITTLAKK

human DUB UCHL3 = biological target: T3, human DUB UCHL3 (Homo sapiens, UniProt P15374); assay: Cross-reactivity against purified DUB; assay type: biochemical; conditions: purified enzyme, Figure S4
T3 sequence (P15374 1-230): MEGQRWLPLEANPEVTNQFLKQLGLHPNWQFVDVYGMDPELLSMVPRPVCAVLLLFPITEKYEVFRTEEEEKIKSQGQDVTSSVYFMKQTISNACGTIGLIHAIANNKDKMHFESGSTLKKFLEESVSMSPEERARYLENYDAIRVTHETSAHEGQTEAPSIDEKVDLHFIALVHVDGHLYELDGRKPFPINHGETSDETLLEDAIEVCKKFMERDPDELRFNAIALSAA

[1] = Stability of the epoxide in aqueous media; assay type: physicochemical; conditions: relative to aza-aspartic acid epoxides
[2] = system: DUBs in HEK293 cell lysates; assay: Competition of HA-Ubvme probe labeling in HEK293 cell lysates; assay type: binding, human; conditions: Figure S4
endogenous SENP6 = biological target: T4, endogenous SENP6 (Homo sapiens, UniProt Q9GZR1); assay: Cell lysate treatment, competition of HA-SUMO2vme labeling; assay type: binding; conditions: treatment of cell lysates
T4 sequence (Q9GZR1 1-1112): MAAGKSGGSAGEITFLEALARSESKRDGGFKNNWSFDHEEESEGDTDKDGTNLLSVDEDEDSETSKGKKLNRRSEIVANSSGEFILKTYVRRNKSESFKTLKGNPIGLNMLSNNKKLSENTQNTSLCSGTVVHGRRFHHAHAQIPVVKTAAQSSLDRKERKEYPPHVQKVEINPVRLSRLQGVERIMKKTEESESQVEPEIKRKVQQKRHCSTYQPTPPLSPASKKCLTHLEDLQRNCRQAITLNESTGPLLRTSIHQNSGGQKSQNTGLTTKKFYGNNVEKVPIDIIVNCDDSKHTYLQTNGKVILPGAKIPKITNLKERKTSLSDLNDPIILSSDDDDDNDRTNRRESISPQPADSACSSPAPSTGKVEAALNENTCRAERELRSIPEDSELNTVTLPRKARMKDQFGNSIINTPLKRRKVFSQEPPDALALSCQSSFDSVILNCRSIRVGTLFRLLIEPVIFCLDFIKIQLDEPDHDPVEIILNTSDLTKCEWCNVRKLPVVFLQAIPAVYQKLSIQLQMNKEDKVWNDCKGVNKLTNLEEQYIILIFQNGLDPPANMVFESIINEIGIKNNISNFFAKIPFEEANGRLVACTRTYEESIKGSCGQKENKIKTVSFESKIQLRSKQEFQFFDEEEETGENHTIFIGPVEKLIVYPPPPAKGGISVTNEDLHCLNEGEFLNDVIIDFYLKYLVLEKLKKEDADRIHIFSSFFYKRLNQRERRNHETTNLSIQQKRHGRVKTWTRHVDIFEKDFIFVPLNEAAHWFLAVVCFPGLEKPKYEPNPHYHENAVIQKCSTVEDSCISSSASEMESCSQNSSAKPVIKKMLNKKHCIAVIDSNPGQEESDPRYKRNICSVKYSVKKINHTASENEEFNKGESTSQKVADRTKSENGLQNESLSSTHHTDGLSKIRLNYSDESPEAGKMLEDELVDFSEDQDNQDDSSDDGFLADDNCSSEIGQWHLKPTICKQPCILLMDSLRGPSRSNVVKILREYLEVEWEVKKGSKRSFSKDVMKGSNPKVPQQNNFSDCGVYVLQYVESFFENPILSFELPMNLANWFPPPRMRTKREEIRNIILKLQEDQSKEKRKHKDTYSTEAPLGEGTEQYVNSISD

endogenous SENP1 = biological target: T5, endogenous SENP1 (Homo sapiens, UniProt Q9P0U3); assay: as above; assay type: binding; conditions: treatment of cell lysates
T5 sequence (Q9P0U3 1-644): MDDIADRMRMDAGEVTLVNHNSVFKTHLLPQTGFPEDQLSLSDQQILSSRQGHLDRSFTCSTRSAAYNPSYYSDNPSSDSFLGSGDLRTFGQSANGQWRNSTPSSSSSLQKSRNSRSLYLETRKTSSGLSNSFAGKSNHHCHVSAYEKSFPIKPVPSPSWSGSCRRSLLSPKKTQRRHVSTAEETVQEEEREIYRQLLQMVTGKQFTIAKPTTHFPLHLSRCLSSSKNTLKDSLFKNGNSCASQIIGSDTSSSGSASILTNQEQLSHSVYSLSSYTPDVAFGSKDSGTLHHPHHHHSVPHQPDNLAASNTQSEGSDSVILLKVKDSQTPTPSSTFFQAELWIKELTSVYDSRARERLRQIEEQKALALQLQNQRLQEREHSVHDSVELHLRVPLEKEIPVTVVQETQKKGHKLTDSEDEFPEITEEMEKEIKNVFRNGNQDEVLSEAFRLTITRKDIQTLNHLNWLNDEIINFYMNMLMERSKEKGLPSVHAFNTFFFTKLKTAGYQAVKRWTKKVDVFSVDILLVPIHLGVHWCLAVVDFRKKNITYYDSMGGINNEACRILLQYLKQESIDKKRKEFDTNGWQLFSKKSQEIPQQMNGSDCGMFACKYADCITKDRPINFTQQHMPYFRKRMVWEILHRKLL

ΔNhSENPs1, 2, 5, 6 and 7 = assay: Fluorogenic substrate screen against the panel of recombinant hSENPs; assay type: biochemical, human; conditions: 50μM inhibitor, 1 hour preincubation, heat map Figure 4
Summary of the method: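 Recombinant N-terminally truncated hSENPs were preincubated 1 h at 37 °C with 50 μM inhibitor in 50 mM Tris pH 8.0, 20 mM NaCl, 10 mM DTT. The enzyme level is given only for hSENP1, at 2 μM final. Then 100 nM Ac-QTGG-AFC (SENP1, 2, 5) or Ac-LRGG-AFC (SENP6, 7) was added. AFC release was read at 405/510 nm, 37 °C. Slope (RFU/min) was taken relative to DMSO (100%), averaging independent triplicates.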

Row | SMILES | activity against hSENP8 (human SENP8) | activity against UCHL3 (human DUB UCHL3) | relative inhibitor potency in the fixed concentration screen (ΔNhSENPs1, 2, 5, 6 and 7) | further results
1 | O=C(O)CN(NC(=O)c1ccc(CNC(=O)c2cccc(C(=O)O)c2)cc1)C(=O)[C@H]1O[C@@H]1C(=O)N(Cc1cccc2ccccc12)Cc1cccc2ccccc12 [JCP666] |  |  |  | potency against parasite SENP (PfSENP1): effectively blocked PfSENP activity
2 | O=C(O)c1cccc(C(=O)NCc2ccc(C(=O)NNC(=O)[C@H]3O[C@@H]3C(=O)N(Cc3cccc4ccccc34)Cc3cccc4ccccc34)cc2)c1 [VEA260] | virtually no activity against either enzyme | virtually no activity against either enzyme |  | activity in ProSUMO processing assay (ΔNhSENP1): retained full activity against hSENP1; stability of the compound [1]: more stable compound
3 | O=C(CNC(=O)c1ccc(CNC(=O)c2cccc(C(=O)O)c2)cc1)COC(=O)c1c2ccccc2cc2ccccc12 [VEA401] |  |  |  | block of DUB labeling by HA-Ubvme probe [2]: did not block labeling of DUBs; block of endogenous SENP6 labeling by HA-SUMO2vme probe (endogenous SENP6): not able to find conditions in which we could treat cell lysates with VEA401 and block labeling of endogenous SENP1 or SENP6; block of endogenous SENP1 labeling by HA-SUMO2vme probe (endogenous SENP1): not able to find conditions in which we could treat cell lysates with VEA401 and block labeling of endogenous SENP1 or SENP6
4 | C[C@H](O)C(NC(=O)[C@H](CCC(N)=O)NC(=O)Cc1ccc(O)c([N+](=O)[O-])c1)C(=O)NCC(=O)NCC(=O)COC(=O)c1c2ccccc2cc2ccccc12 (some centres unmarked) [VEA499] | only activity against hSENP8 | only activity against hSENP8 | substantially more potent than the tripeptide (VEA498) equivalent | 
5 | CC(C)C[C@H](NC(=O)Cc1ccc(O)c([N+](=O)[O-])c1)C(=O)N[C@@H](CCCN=C(N)N)C(=O)NCC(=O)NCC(=O)COC(=O)c1c2ccccc2cc2ccccc12 [VEA561] | only activity against hSENP8 | only activity against hSENP8 | most potent towards hSENP6 and hSENP7 | 
